Most compounds without a hit are left out; they make up all but 1.7% or so of the library.
Myeloid diff MLP: induction of myeloid progenitor differentiation, primary screen, cell-based, flow cytometry, MLPCN library; ER-HoxA9 myeloid progenitors, lysozyme-GFP differentiation; calls only at 10 µM; 1% of 360,000 active;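 active = normalized GFP-positive differentiation at or above the plate's own cutoff, the solvent-only control mean plus 3 SD; inconclusive = no clear call, values can overlap the other calls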;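 also: cells exposed to compound for four days before flow analysis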
T cell HTS: modulators of CD8 T cell-vesicle binding, primary screen, mouse 2C CD8+ T cells, flow cytometry; 2C CD8+ T cell-vesicle binding; hits give low values; response (vesicle binding), % at 7 µM; 0.068% of 330,000 active; AID 2052, 2009;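 active = response, share of CD8 T cells binding vesicles, and their 90th percentile fluorescence all below set limits, cut at about 80% in these data, passing the limit was not always enough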;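 also: values below 100% mean blocked vesicle binding to the CD8+ T cells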
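Assay system – 2C mouse CD8+ T cells · Also added – QL9-loaded Drosophila micro-vesicles · Timing – Cell–vesicle co-incubation 1.5 h at 37 °C, staining 20 min on ice · Signal – flow cytometry of vesicle-bound cells · Measure – percent CD8+ FL2 mean versus row control · Controls – Peptide-free naked vesicles (low) and QL9 vesicles with 0.7% DMSO vehicle (high)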
Vif inh: HIV Vif self-association inhibitors, primary screen, imaging, HEK293T, single point. HEK293T cells, Vif self-association by quenched fluorescence, 24 h. inhibition, % at 7.49 µM. 0.35% of 340,000 active. AID 602346, 2012; in the data active = inhibition above about 50%, passing the limit was not always enough; inconclusive = no clear call, values can overlap the other calls; inactive = below about 31%
Pemphigus Ab inh: inhibitors of pemphigus antibody binding to DSG3, primary screen, biochemical, bead-based, flow cytometry, scFv-GFP | DSG3-coupled beads, scFv-anti-DSG3-GFP binding; hits give low values | binding (percent of control), % at 10 µM | 0.48% of 310,000 active | AID 588358, 2011;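 active = binding more than 3 SD below its plate's average and above zero; inconclusive = below that plate limit but binding exactly zero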;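 also: hits lower antibody fragment binding to DSG3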
Target sequence (P32926 whole entry, looked up, the tested form may be a part): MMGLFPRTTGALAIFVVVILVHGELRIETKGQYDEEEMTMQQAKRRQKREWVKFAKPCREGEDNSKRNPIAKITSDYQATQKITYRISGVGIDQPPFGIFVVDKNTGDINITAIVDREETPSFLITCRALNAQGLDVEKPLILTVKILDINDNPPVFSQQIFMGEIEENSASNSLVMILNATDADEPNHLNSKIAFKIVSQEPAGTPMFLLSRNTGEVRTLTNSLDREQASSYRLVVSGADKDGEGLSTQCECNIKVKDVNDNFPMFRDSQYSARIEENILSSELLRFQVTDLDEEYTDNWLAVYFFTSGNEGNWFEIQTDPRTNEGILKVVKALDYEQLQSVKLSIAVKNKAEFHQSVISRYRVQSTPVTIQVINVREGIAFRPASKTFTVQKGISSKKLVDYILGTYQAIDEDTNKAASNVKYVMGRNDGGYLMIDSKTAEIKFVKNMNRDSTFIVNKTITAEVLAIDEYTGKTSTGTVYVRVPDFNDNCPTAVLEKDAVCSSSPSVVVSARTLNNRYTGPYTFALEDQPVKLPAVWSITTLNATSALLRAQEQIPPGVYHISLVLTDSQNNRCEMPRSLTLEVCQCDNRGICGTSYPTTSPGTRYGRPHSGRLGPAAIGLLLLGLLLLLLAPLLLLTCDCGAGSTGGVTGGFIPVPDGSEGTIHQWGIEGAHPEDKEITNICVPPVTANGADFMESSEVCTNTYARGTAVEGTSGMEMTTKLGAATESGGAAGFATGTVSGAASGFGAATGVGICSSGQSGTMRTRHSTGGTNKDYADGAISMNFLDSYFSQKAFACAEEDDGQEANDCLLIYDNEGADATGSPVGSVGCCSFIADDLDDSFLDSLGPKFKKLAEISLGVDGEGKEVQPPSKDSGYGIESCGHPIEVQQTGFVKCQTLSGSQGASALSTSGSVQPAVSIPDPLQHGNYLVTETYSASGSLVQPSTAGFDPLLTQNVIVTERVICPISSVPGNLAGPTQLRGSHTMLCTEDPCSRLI
* = called active by the depositor; i = inactive; ? = inconclusive; / = no result shown; + = active, no number.

SMILES	Myeloid diff MLP	T cell HTS	Vif inh	Pemphigus Ab inh
O=C(N/N=C/C(Br)=C/c1ccccc1)c1cnccn1	+	378.6	-11.8	113.2
O=C(c1nn2c(C(F)(F)F)cc(-c3cccs3)nc2c1Cl)N1CCCc2ccccc21	+	433.6	-1.8	i
CCn1c(C)nc2cc(C(=O)N/N=C/c3ccc(O)c(O)c3O)ccc21	i	/	8.4	2.7*
O=C1NC(c2cccc3ccccc23)Nc2ccccc21 (configuration not stated)	?	/	11.4	85.4
CCOc1ccc(-n2c(SCC(=O)Nc3ccc4c(c3)OCO4)nc3ccccc3c2=O)cc1	i	408.1	0.5	53.0
COc1ccc(S(=O)(=O)N(CC(=O)N2CCCCCC2)c2ccccc2OC)cc1	/	155.5	-6.7	/
Cc1cccc(NC(=O)c2nc[nH]c2C(=O)NCCCCNC(=O)c2[nH]cnc2C(=O)Nc2cccc(C)c2)c1	i	474.2	-2.8	98.8
COCCN1C[C@@H](CO)O[C@@H](n2cnc3c(N(C)C)ncnc32)C1	i	/	4.8	/
CCOC(=O)C1CC(=NO)c2ccc(OC)c(OC)c2C1 (configuration not stated)	i	/	/	109.5
O=C(CN(C(=O)c1ccccc1)C(=O)c1ccccc1)OCc1ccccc1	i	/	77.5*	92.2
O=C(Cc1cccs1)N[C@@H]1c2ccccc2CC[C@@H]1OCc1ccccc1	i	/	/	101.5
Cc1cccc(C)c1-n1nnnc1SCSc1nnnn1-c1c(C)cccc1C	i	/	-3.8	104.1
COc1ccc(OC)c(/C=C2\SC(=S)N(NS(=O)(=O)c3ccc(C)cc3)C2=O)c1	i	247.3	3.2	90.3
CCOC(=O)C1(C)CCCN1C(=O)c1ccc(N(C)C)cc1 (configuration not stated)	i	/	-0.9	/
Cc1cccc(C(O)c2cnc(C)n2Cc2ccccc2)c1 (configuration not stated)	i	/	-7.7	104.7
O=C(OCc1ccccc1)c1ccccc1	i	383.5	11.1	96.8
CC(C)(C)OC(=O)N1CCC(NC(=O)c2[nH]cnc2C(=O)Nc2ccccc2)CC1	+	241.2	-3.0	107.1
CC(=O)Nc1ccc(NC(=O)CSc2ccc(-c3ccc4c(c3)OCO4)nn2)cc1	i	232.6	7.3	60.2*
Cc1cn([C@H]2C[C@H](O)[C@@H](/C=C/C(=O)N3CCN(Cc4ccc(F)cc4)CC3)O2)c(=O)[nH]c1=O	i	/	1.2	/
COC(=O)[C@@]12C[C@@H](CC(=O)NCC34CC5CC(CC(C5)C3)C4)C(=O)N(CCc3ccc(OC)c(OC)c3)C1=CCC(C)(C)C2	i	/	/	/
CC1=C(C(=O)N(C)C)CC(CC(=O)NC(c2ccccc2)c2ccccc2)C(=O)N1CCCN1CCCC1=O (configuration not stated)	+	/	-1.4	110.6
Cc1ccc(N=C(c2cccs2)N2CCOCC2)cc1	i	592.3	63.4*	?
COc1ccc(Nc2nc(Nc3ccc(OC)cc3)nc(-n3[nH]c(=O)c(C)c3C)n2)cc1	i	694.9	56.2*	96.0
COc1ccc(-c2cc(C(F)(F)F)c(C#N)c(SCC(=O)O)n2)cc1	i	341.3	-9.8	116.6
O=C(NCc1ccccc1)C1CCN(S(=O)(=O)c2cccc3cccnc23)CC1	i	397.8	-0.3	89.6*
SMILES	Myeloid diff MLP	T cell HTS	Vif inh	Pemphigus Ab inh
C[C@H](CO)N1C[C@H](C)[C@@H](CN(C)C(=O)Nc2ccc(C(F)(F)F)cc2)Oc2ccc(NS(=O)(=O)c3cn(C)cn3)cc2C1=O	+	887.8	-1.9	101.4
Cc1cccc(C)c1NC(=O)C1(C)CSCC(=O)N1CCC(C)C (configuration not stated)	i	/	/	/
COC(=O)[C@]1(C)N[C@H](CN(C)S(=O)(=O)c2ccc(C(C)(C)C)cc2)[C@@H]2C(=O)N(C)C(=O)[C@@H]21	i	214.9	-6.7	84.8
COc1cc(Nc2nc3ccccc3n3nnnc23)cc(OC)c1OC	i	734.1	50.2*	103.2
O=C(CCC(=O)OCC(=O)c1ccccc1)Nc1cccc2cccnc12	i	130.9	-5.0	8.4*
O=C(OCCOCCN=C1NS(=O)(=O)c2ccccc21)c1ccc(F)cc1	i	197.3	3.9	48.2*
CCN1CCN(S(=O)(=O)c2ccc(Cl)c(C(=O)N(CCc3ccccc3)Cc3ccccc3)c2)CC1	+	/	4.9	101.4
Cc1ccccc1Nc1nnc(SCC(=O)NCC2CCCO2)s1 (configuration not stated)	i	570.0	6.2	119.5
CN(C)c1ccc(C#Cc2ccc3cc(CCCO)oc(=O)c3c2)cc1	i	197.6	-10.6	84.2*
Cc1cccn2c(=O)c3cc(C(=O)NCCN4CCOCC4)c(=N)n(CCN4CCOCC4)c3nc12	/	279.4	-0.9	89.2
CCOC(=O)Cc1csc(NC(=O)COc2ccccc2)n1	i	292.0	/	65.3*
COc1ccc(C(C)=O)cc1Cn1c(C)c(C(=O)NCc2ccc(C(C)C)cc2)sc1=O	+	/	-4.8	/
CNc1ccc(C(=O)N2CCN(S(=O)(=O)c3ccc4c(c3)OCCCO4)CC2)cc1[N+](=O)[O-]	+	0.0	-3.9	/
Cn1c(C(=O)NCCCN2CCN(c3ccccc3F)CC2)cc2c(=O)n(C)c3ccccc3c21	?	104.0	3.6	116.8
NCCCCCC(=O)Nc1ccncc1	i	434.5	59.9*	116.5
C=CC[C@H](CC(=O)NCCO)C(=O)N[C@H](COC(=O)[C@H](CC=C)CC(=O)OC(C)(C)C)Cc1c[nH]c2ccccc12	i	460.3	-3.0	102.2
CC(=O)N1c2c(cc(Br)cc2S(=O)(=O)N2CCOCC2)CC1C (configuration not stated)	i	321.4	62.6*	98.2
N#C/C(=C/C1=C(N2CCOCC2)C(=C/c2ccc(Cl)cc2)/CC1)C(=O)Nc1ccccc1F	+	/	26.6	106.5
Cc1onc(-c2ccccc2)c1C(=O)NC(=S)NNC(=O)c1ccccc1O	+	446.5	/	98.0
CN(C(=O)c1cccc(NC(=O)Cc2cccc(NC(=O)C3CCN(C(=O)C4CCCCC4)CC3)c2)c1)C1CCC1	i	/	1.0	104.5
Cc1cc(C)c(C#N)c(SCCS(=O)(=O)c2ccc(C(C)(C)C)cc2)n1	+	174.1	/	106.0
O=C(NCCO)Nc1ccc(Cl)cc1	i	111.4	-0.6	100.6
CCOc1ccc(C(C)=O)cc1COC(=O)CCc1cc(OC)c(OC)c(OC)c1	i	355.0	5.1	120.2
CCN(CC)c1ccc(/C=N/NC(=O)c2ccoc2C)c(O)c1	/	73.7	18.8	48.3*
CC(=O)Nc1ccc(N(C(=O)Cc2c[nH]c3ccccc23)C(C(=O)NC2CCCCC2)c2ccco2)cc1 (configuration not stated)	i	312.2	0.2	104.6
CC(C)(C)S(=O)(=O)N1C[C@H]2CC/C=C\C/C(c3ccccc3)=C\2[C@@H]1CCO	i	/	/	92.8
CCOc1ccc2nc(SCC(=O)NNC(=O)c3ccco3)c(C)cc2c1	i	402.3	-4.4	110.3
O=CNC1c2ccccc2CCc2ccccc21	i	/	61.3*	124.1
Nc1nc(NCC2CCCO2)nc(Nc2cccc(Cl)c2)c1[N+](=O)[O-] (configuration not stated)	i	i	-0.7	104.2
Cc1ccccc1-n1sc2cc(F)ccc2c1=O	i	301.2	-5.4	68.7*

Screens as filed in PubChem.
